Measurements: the EternaBench riboswitch data

Test system: MS2 coat protein
Experiment: apparent Kd, MS2 coat protein; higher = weaker binding; RNA-MaP array; FMN 200 µM where present
In short: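 Designs were transcribed by stalled E. coli RNA polymerase on Illumina sequencing-chip clusters. They were titrated with SNAP-549-labelled MS2 coat protein from 0.7 or 1.5 nM, doubling to 3 µM, without and then with constant ligand. Buffer: 100 mM Tris-HCl pH 7.5, 80 mM KCl, 4 mM MgCl2, BSA, DTT, yeast tRNA, Tween-20. Green signal was normalised to red-channel RNA signal and control-cluster median Fmax. Apparent Kd is the median of filtered per-cluster binding-curve fits.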

[1] = designed as: ON switch for flavin mononucleotide, no ligand
[2] = ligand present: flavin mononucleotide, designed as: ON switch for flavin mononucleotide
[3] = designed as: OFF switch for flavin mononucleotide, no ligand
[4] = ligand present: flavin mononucleotide, designed as: OFF switch for flavin mononucleotide

Sequence: GUACAUGAGCAGAAGGGCAUUUAAUUACAUUUUUAUGUUUAUCAGAUAUGCAGGAUAUGUUAAACAUGAGGAUCACCCAUGUAC
- apparent Kd [1]: 196 nM
- apparent Kd [2]: 42.6 nM

Sequence: CUUUUGUGAGGAUAUCAGUAGUAAAAAAAUAAAAUUACUACUGAGAAGGCACAUGAGGAUCACCCAUGUGCCUC
- apparent Kd [3]: 13.9 nM
- apparent Kd [4]: 12.9 nM

Sequence: GGAUGAUUAAUAGGAUAUUAGUUGUAAAAUGUUUAAGAAGGAUUAAUGAUUUAAACGACCAGUUACAUGAGGAUCACCCAUGUU
- apparent Kd [1]: 27.9 nM
- apparent Kd [2]: 21.4 nM

Sequence: GGUGCACGCACAGGAUAUCCGGCGGAGCUCGUCGGAGAAGGGUGACAUGAGGAUCACCCAUGUACGUGCAACCCAGUUUGAGGG
- apparent Kd [1]: 59.6 nM
- apparent Kd [2]: 28.5 nM

Sequence: GAGGCUGGUCAGAAGGCGCUGCAGGCUGCGUAGCGAGGAUAUGACAUGAGGAUCACCCAUGUGGUAGCUGAUCCUCGGCGUUUA
- apparent Kd [3]: 361 nM
- apparent Kd [4]: 33.3 nM

Sequence: GUAUCGUAUGUGAGGAUAUAUUAAACCUUGGAUUUGUAGAAGGCACAUGAGGAUCACCCAUGUCCUAGUGGUCC
- apparent Kd [3]: 29.4 nM
- apparent Kd [4]: 33.3 nM

Sequence: ACUAGAUGAGGAUAUGCAUGUUUUCGUGUUCUUCUAGAUUAACAUGAGGAUCACCCAUGUAGAAGGCGUCAUAU
- apparent Kd [3]: 48.4 nM
- apparent Kd [4]: 134 nM

Sequence: UUGGAGAUAGGAUAUACGAGGAGAGUUGAGGGAAGGUGAUGACAUGAGGAUCACCCAUGUAGAAGGAUCAGGAG
- apparent Kd [3]: 144 nM
- apparent Kd [4]: 87.2 nM

Sequence: UCCACUACUGAGAAGGGAUACAUAUGGUUCUAGUCAGGAUAUCGAUACAGUGCAGCAUGAGGACAUGAGGAUCACCCAUGUAUU
- apparent Kd [1]: 54.6 nM
- apparent Kd [2]: 36.2 nM

Sequence: CGAUGUUGUGUCAGGAUAUGCGUUGCGAAAGCAAUGUAGAAGGGACAUGAGGAUCACCCAUGUUCUAACCAUCG
- apparent Kd [3]: 12.4 nM
- apparent Kd [4]: 15.8 nM

Sequence: GUAGAGUAGUGAGGAUAUACGAGCUCGAUAGAGCGGCGAUCCAAUAAUACAUGAGGAUCACCCAUGUAGAAGGCACUUCUCUAC
- apparent Kd [3]: 6.71 nM
- apparent Kd [4]: 91 nM

Sequence: UGUGCGUAUGUGAGGAUAUGCUGGUCCUUGGAUCAGCAGAAGGCACAUGAGGAUCACCCAUGUGGUGUCGUACG
- apparent Kd [3]: 114 nM
- apparent Kd [4]: 185 nM

Sequence: AAGUUUAACGAAGGAUAUGGUUACAUGAGGAUCACCCAUGUAUUUUUUGUGAUCUUGAAAUAGUUCCAGAAGGUCGUAUACAUA
- apparent Kd [3]: 138 nM
- apparent Kd [4]: 359 nM

Sequence: AAUUCACAUGAGGAUCACCCAUGUCAGGAUAUGGUUUCACGUUUUUCUUUGCUUGAGGCCAGAAGGGACAGCUA
- apparent Kd [3]: 62.8 nM
- apparent Kd [4]: 68.5 nM

Sequence: ACCAAUGGAGGAUAUACAUGAGGAUCACCCAUGUUUAUCCUACAUAGGUGAAAAAUAUGUAGAAGGCCAUUGGA
- apparent Kd [3]: 17 nM
- apparent Kd [4]: 20.5 nM

Sequence: GUUAUAGGAGGAUAUACAUGAGGAUCACCCAUGUCUCAUCCAUGGCAACGAACCUAUUGUAGAAGGCUUGAAGA
- apparent Kd [3]: 28.9 nM
- apparent Kd [4]: 113 nM

Sequence: GCUGCAUGCAGAGGAUAUAUAACAUGAGGAUCACCCAUGUAAAAUAUAUGGAUAAACCAGAUAGUAUAGAAGGCUGCAUGCAGC
- apparent Kd [3]: 22.9 nM
- apparent Kd [4]: 19.1 nM

Sequence: ACACGGUAUGUAGGAUAUGCAUAGCAUUGCUAUGCAGAAGGACAUGAGGAUCACCCAUGUAUGUAUUCCAUACUAAUCCCGUGC
- apparent Kd [3]: 6.03 nM
- apparent Kd [4]: 6 nM

Sequence: CGGCUCGGAGAGGAUAUGCAGGCCAACGGCACUGCAGAAGGUUCAACAUGAGGAUCACCCAUGUGAUUUCAACU
- apparent Kd [3]: 23.6 nM
- apparent Kd [4]: 33.5 nM

Sequence: UGGUACUAGGGAGGAUAUGGGAAGAUACAUGAGGAUCACCCAUGUGUAAGAAUGCCGAGAGGCAACUAGAAGGCCCUAGUACCU
- apparent Kd [1]: 56 nM
- apparent Kd [2]: 6.58 nM

Sequence: UGUCCAUAGCAGAAGGCUAGAAAACAUGAGGAUCACCCAUGUCAAAAGACUAGAGGAUAUGCUAUGGACUAAGAGCGAAAGCUC
- apparent Kd [3]: 3.97 nM
- apparent Kd [4]: 3.81 nM

Sequence: ACCUCACAUGAGGAUCACCCAUGUCAGGAUAUACAAACCGUGUAAAGACACGGUCGUAGUAGAAGGGACUAUGG
- apparent Kd [3]: 68 nM
- apparent Kd [4]: 18.7 nM

Sequence: GUCAGCUCGUGAGGAUAUACUUCACUGCUUCGGCAGUGUAUUAAGAUCACAUGAGGAUCACCCAUGUAGAAGGCACGAGCUGAU
- apparent Kd [3]: 22.8 nM
- apparent Kd [4]: 182 nM
